Screens as filed in PubChem.
M1 ag = M1 muscarinic receptor agonists, primary screen, CHO-M1 cells, Fluo-4 calcium, agonist mode | Muscarinic acetylcholine receptor M1 | Fluo-4 calcium fluorescence; stronger effect = higher value | B-score at 10 µM | 3% of 64,000 active | AID 626, 2007;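 active = fluorescence rise, raw or as B-score row- and column-corrected plate score, outside the 99.7% band of its plate's samples, either direction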
D1 mod = D1 CRE-luciferase signal change, two-sided – cell-based, HEK293 D1, dopamine EC30, D1 allosteric modulator project, primary screen; dopamine EC30 potentiation; actives deviate in either direction; 5.9% of 58,000 active; B-score at 10 µM; D(1A) dopamine receptor (Homo sapiens), P21728;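 active = luminescence count or its row- and column-corrected plate score outside the 99.7% band of the plate's sample wells, on either side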
mHtt clearance = clearance of mutant huntingtin inclusions, primary screen, imaging, HeLa Exon1htt(103Q)mCFP, confocal imaging; inhibition, % at 1.5 µM; aggregate imaging; zero = plate's median compound well; 0.42% of 47,000 active;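 active = inhibition of aggregate fluorescence above about 70%, also judged a hit by eye on the cell image, limit read from the data, passing the limit was not always enough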;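 also: cells exposed to compound for three days before fixation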
SF-1 act = activators of human SF-1, primary screen, cell-based, CHO-K1, Gal4-SF-1 LBD, luciferase luminescence; Steroidogenic factor 1 (Homo sapiens), Q13285; CHO-K1 Gal4-SF-1 LBD luciferase reporter; % increase over DMSO SF-1-specific signal; activation, % at 10 µM; 1.9% of 65,000 active;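 active = activation above the mean activation of all tested compounds plus 3 SD, cut at about 50% in these data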
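Assay system: CHO-K1 cells co-transfected with Gal4 DBD–human SF-1 LBD, 5xGal4 luciferase reporter / Input: 4,000 cells per well / Incubation: 20 h compound exposure at 37 °C after 1 h cell settling / Detection: SteadyLite luciferase luminescence / Control set: DMSO negative control and −SF1 background wells / Replication: one test per compound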
M1 antagonist = antagonists of rat M1 muscarinic receptor. CHO-M1 cells, Fluo-4 calcium, ACh EC80 antagonist mode; stronger effect = lower value. B-score at 10 µM. 3.4% of 64,000 active;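 active = calcium fluorescence response, raw or row-and-column corrected B-score, differing from the plate sample mean either way at a set confidence level, mostly lower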
Target sequence (P08482 whole entry, looked up): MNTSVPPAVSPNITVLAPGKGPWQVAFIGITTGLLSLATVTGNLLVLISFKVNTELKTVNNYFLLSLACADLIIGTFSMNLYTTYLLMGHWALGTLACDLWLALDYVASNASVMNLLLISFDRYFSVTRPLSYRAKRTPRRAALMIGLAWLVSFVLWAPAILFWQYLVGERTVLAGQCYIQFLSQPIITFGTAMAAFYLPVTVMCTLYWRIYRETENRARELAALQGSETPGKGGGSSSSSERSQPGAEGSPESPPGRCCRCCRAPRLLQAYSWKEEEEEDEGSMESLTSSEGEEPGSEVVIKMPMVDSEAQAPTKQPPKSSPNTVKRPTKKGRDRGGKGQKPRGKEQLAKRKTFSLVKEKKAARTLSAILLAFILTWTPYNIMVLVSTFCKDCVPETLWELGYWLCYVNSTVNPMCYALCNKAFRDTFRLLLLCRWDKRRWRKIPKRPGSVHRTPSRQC
RORA act = activators of orphan receptor RORA, primary screen, cell-based, luminescence | Nuclear receptor ROR-alpha (Homo sapiens), P35398 | CHO-K1 Gal4-RORA LBD luciferase reporter; percent increase over mock-subtracted basal signal | activation, % at 10 µM | 1.5% of 65,000 active | AID 560, 2006;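 active = activation above the mean of all tested compounds plus 3 SD, cut at about 49% in these data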
Of the large screens only hits and unclear results are named; the others gave an inactive call. In the library only some 11% were active in any assay of this set; here they are far more common.

CCOc1ccc(S(=O)(=O)n2nnc3ccccc32)cc1C	mHtt clearance 74.5
COCCNC(=O)c1c(NC(=O)c2nc(SC)ncc2Cl)sc2c1CCCC2	none (no result: M1 ag, D1 mod, SF-1 act, M1 antagonist, RORA act)
Cc1noc(C)c1S(=O)(=O)NCc1ccc2c(c1)OCO2	none (no result: mHtt clearance)
O=C(CC(Nc1ccc(F)cc1)C(=O)O)c1ccccc1 (configuration not stated)	RORA act 62 (no result: mHtt clearance)
O=C(c1cc2ncc(Br)cn2n1)N1CCN(C(=O)c2ccco2)CC1	none
COc1ccc2c(c1)CCc1c(C(=O)NC3CCCCC3)noc1-2	SF-1 act 54.1 (no result: M1 ag, mHtt clearance, M1 antagonist)
COc1ccc(-c2nc3c(c(=O)n(C)c(=O)n3C)n2CC2CC(c3ccccc3)=NO2)cc1OC (configuration not stated)	M1 ag 4.73
O=C(O)CCc1cc(I)c(Oc2ccc(O)c(I)c2)c(I)c1	none (no result: mHtt clearance)
CSc1ccc(-c2cc(=O)c3ccccc3o2)cc1	SF-1 act 63 (no result: mHtt clearance)
c1ccc(C2=NC(c3ccccc3)N=C(c3ccccc3)N2)cc1	none (no result: M1 ag, D1 mod, SF-1 act, M1 antagonist, RORA act)
O=C(COC(=O)c1cccs1)NC1CCCCC1	none (no result: D1 mod)
O=C(Nc1nc2n(n1)C(c1ccc(Cl)cc1)CC(c1ccc(Cl)cc1)N2)c1ccco1 (configuration not stated)	none
CC(NC(=O)Cn1nc(C(=O)O)c2ccccc2c1=O)c1ccccc1 (configuration not stated)	none
Cc1cc(C(=O)NCc2cc(C)n(C)n2)sc1-c1ccccc1	M1 ag 3, D1 mod -3.2
CC(C)Oc1ccc(-c2nn(-c3ccccc3)cc2/C=c2\sc3ncnn3c2=O)cc1	M1 ag 33
CC1(C)CN=C(N2CCN(C3=NCC(C)(C)S3)CC2)S1	M1 antagonist -6.3 (no result: mHtt clearance)
CCC1CCCCN1CC(=O)Nc1cc(C)nn1-c1nc(C)cc(C)n1 (configuration not stated)	none (no result: mHtt clearance)
O=C(c1nc2n(n1)C(c1ccc(Cl)cc1)C=C(c1ccccc1)N2)N1CCOCC1 (configuration not stated)	M1 ag 46
O=C(CSc1nnc(-c2cccs2)n1CC1CCCO1)c1cc2ccccc2o1 (configuration not stated)	none (no result: D1 mod)
O=C(c1cccn2c(=O)c3ccc(Cl)cc3nc12)N1CCN(Cc2ccc3c(c2)OCO3)CC1	none (no result: mHtt clearance)
COc1ccc(OC)c(C(=O)CSc2nc3c(c(=O)n(C)c(=O)n3C)n2C(C)C)c1	D1 mod 6.07
CC1(C)OC(=O)C(=CNn2cnc3ccccc3c2=O)C(=O)O1	none (no result: mHtt clearance)
CCOC(=O)CNc1nc(C#N)nc(N2CCOCC2)n1	none
O=S1(=O)C=C(Sc2nnc(-c3ccccc3)o2)c2ccccc21	D1 mod -2.92 (no result: mHtt clearance)
Cc1ccc(N2C(=O)c3ccccc3C2O)nc1 (configuration not stated)	D1 mod -6.69 (no result: mHtt clearance)
O=C(NCC1COc2ccccc2O1)c1ccccc1 (configuration not stated)	SF-1 act 52, RORA act 70
COC(=O)CC(=O)Cc1nc(N)nc(Nc2ccc(C)c(C)c2)n1	D1 mod -5.45 (no result: mHtt clearance)
O=C1NCCc2c1[nH]c1c(Cl)ccc(Cl)c21	M1 ag 27.8
Cc1cccc(C)c1NC(=O)NC1(C(=O)NCCCN2CCOCC2)CCCCC1	none (no result: M1 ag, D1 mod, SF-1 act, M1 antagonist, RORA act)
CCC(=O)Nc1nc2ccc3nc(C)sc3c2s1	SF-1 act 56.4, RORA act 81.8 (no result: mHtt clearance)
Cc1ccc(C)n1-c1ccc(N2CCOCC2)cc1	mHtt clearance 96.9
c1ccc2c(c1)oc1c(Nc3ccc(CN4CCOCC4)cc3)ncnc12	SF-1 act 54.0
CCn1c(Cn2nnc(-c3ccccc3)n2)nnc1SCC(=O)Nc1ccc(C(C)=O)cc1	RORA act 59.7 (no result: M1 ag, M1 antagonist)
COc1ccc(CNC(=O)COC(=O)c2cc(-c3cccs3)nc3ccccc23)cc1OC	none (no result: M1 ag, D1 mod, SF-1 act, M1 antagonist, RORA act)
COc1ccc(C2C=C(c3ccc(Cl)cc3)Nc3nc(NC(C)=O)nn32)cc1 (configuration not stated)	M1 ag 235 (no result: D1 mod)
COCCn1c(SCc2nnc(-c3ccccc3)o2)nc2sc3c(c2c1=O)CCC3	D1 mod -4.99
CCc1ccc(C(=O)NCc2cccs2)s1	SF-1 act 70.5 (no result: mHtt clearance)
O=C(OCC(=O)N1CCN(c2ccccc2)CC1)c1ccccn1	none
CCOc1ccc(OCC)c(NC(=O)CCn2c(=O)oc3ccccc32)c1	none (no result: mHtt clearance)
